Test results reported in ChEMBL document CHEMBL1124805 (J Med Chem, 1990).

Tests used:
D(1A) dopamine receptor = D(1A) dopamine receptor (Rattus norvegicus, UniProt P18901); experiment: Binding affinity at rat striatal Dopamine receptor D1 using [3H]- SCH-23390 radioligand
D(2) dopamine receptor = D(2) dopamine receptor (Rattus norvegicus, UniProt P61169); experiment: Binding affinity at rat striatal Dopamine receptor D2 using [3H]- piperone radioligand
[1] = target: Dopamine receptors; D1 & D2 (Rattus norvegicus) (UniProt P18901+P61169); experiment: Ratio of binding affinity of D2 to binding affinity of D1; assay type: protein assay
Dopamine receptor = Dopamine receptor (Bos taurus, UniProt Q95136+P20288); experiment: Agonistic activity against calf striatal Dopamine receptor using [3H]- ADTN radioligand; assay type: functional
Outline: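 Calf striatal membranes incubated with the dopamine agonist radioligand (±)-[3H]ADTN at 0.5 nM for 60 min at 25 °C.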

Sequence of D(1A) dopamine receptor (P18901 whole entry): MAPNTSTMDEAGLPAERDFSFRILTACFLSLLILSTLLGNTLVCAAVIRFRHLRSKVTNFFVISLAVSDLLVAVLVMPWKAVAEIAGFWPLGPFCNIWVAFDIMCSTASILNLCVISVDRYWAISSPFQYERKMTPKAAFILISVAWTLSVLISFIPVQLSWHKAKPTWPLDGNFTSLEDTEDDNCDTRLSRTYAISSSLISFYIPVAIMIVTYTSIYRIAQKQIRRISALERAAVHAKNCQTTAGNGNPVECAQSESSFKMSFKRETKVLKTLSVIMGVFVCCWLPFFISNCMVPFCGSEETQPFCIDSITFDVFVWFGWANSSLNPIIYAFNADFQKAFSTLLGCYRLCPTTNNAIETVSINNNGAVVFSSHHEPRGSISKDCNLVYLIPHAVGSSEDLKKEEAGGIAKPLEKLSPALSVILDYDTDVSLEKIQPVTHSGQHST
Sequence of D(2) dopamine receptor (P61169 whole entry): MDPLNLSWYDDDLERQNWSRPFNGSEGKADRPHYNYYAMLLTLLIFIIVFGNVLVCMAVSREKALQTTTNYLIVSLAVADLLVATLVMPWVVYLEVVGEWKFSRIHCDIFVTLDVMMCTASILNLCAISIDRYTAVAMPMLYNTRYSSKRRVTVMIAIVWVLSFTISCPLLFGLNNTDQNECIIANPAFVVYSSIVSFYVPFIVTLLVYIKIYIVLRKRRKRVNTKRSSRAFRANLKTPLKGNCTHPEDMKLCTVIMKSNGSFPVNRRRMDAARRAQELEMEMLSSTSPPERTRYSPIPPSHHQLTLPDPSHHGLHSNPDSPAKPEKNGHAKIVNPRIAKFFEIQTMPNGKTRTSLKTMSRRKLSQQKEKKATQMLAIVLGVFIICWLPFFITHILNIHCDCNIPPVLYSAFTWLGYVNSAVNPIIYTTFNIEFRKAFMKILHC

Structure (SMILES)	Ki (D(1A) dopamine receptor)	Ki (D(2) dopamine receptor)	Potency ratio [1]	Ki (Dopamine receptor)
CN1CCc2cc(Br)cc3c2[C@H]1Cc1ccc(O)c(O)c1-3	106 nM	17.7 nM	6	
COc1cc2c3c(c1)-c1c(ccc(O)c1O)C[C@H]3N(C)CC2	< 10000 nM	1.12 nM	> 9000	16.4 nM
CCCN1CCc2cc(O)cc3c2[C@H]1Cc1ccc(O)c(O)c1-3	915 nM	0.053 nM	17300	1.15 nM
CN1CCc2cc(Cl)cc3c2[C@H]1Cc1ccc(O)c(O)c1-3	74.5 nM	22.3 nM	3.3	
COc1cc2c3c(c1)-c1c(ccc(O)c1O)C[C@@H]3N(C)CC2	< 10000 nM	34.7 nM	> 300	162 nM
CCCN1CCc2cc(OC)cc3c2[C@H]1Cc1ccc(O)c(O)c1-3	1780 nM	0.17 nM	10500	3.84 nM
